Measured values taken from ChEMBL document CHEMBL4414561, “Cholinesterase Inhibitory Arisugacins L-Q from a Penicillium sp. Isolate Obtained through a Citizen Science Initiative and Their Activities in a Phenotype-Based Zebrafish Assay” (J Nat Prod, 2019).
Activity calls are given as the source filed them. The calls are words filed in the database; no cut-off is given here.

Assays:
[1] = species on record: Danio rerio; test: Induction of paralysis in AB/TU zebra fish at 100 uM treated at 7 hpf and measured after 72 hrs; type: functional, organism-based
How it was run: (§1)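 Embryos exposed from 7 h postfertilization and scored for paralysis at 72 hpf. Value is the lowest concentration giving paralysis; […]. Pure compounds come from 10 mM DMSO stocks, with further dilutions made in DMSO.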

[2] = target: Acetylcholinesterase (Electrophorus electricus) (UniProt O42275); test: Inhibition of electric eel AChE at 50 uM incubated for 15 mins by Ellman's method relative to control
How it was run: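 Colorimetric kit assay with Electrophorus electricus AChE. Compound is incubated with enzyme for 15 min. Assay buffer containing AChE substrate and DTNB is then added, and absorbance is read at 0 and 15 min. Single-point screen at 50 μM; IC50 also determined.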

[3] = target: Cholinesterase (Equus caballus) (UniProt P81908); test: Inhibition of equine serum BChE at 50 uM using S-butyrylthiocholine iodide as substrate incubated for 15 mins by Ellman's method relative to control
How it was run: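 Same colorimetric kit with equine serum butyrylcholinesterase and S-butyrylthiocholine iodide substrate plus DTNB. Compound is preincubated with enzyme for 15 min. Absorbance is read at 0 and 15 min after substrate addition. Sample tested at 50 μM.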

[4] = species on record: Danio rerio; test: Induction of paralysis in AB/TU zebra fish at 5 uM treated at 7 hpf and measured after 72 hrs; type: functional, organism-based; how it was run: as §1
[5] = target: Acetylcholinesterase (Electrophorus electricus, UniProt O42275); test: Inhibition of electric eel AChE incubated for 15 mins by Ellman's method
How it was run: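 Colorimetric kit assay with Electrophorus electricus AChE. Compound is incubated with enzyme for 15 min. Assay buffer containing AChE substrate and DTNB is then added, and absorbance is read at 0 and 15 min.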

[6] = species on record: Danio rerio; test: Induction of paralysis in AB/TU zebra fish at 1 uM treated at 7 hpf and measured after 72 hrs; type: functional, organism-based; how it was run: as §1
[7] = species on record: Danio rerio; test: Induction of paralysis in AB/TU zebra fish at 50 uM treated at 7 hpf and measured after 72 hrs; type: functional, organism-based; how it was run: as §1
[8] = species on record: Danio rerio; test: Induction of paralysis in AB/TU zebra fish at 10 uM treated at 7 hpf and measured after 72 hrs; type: functional, organism-based; how it was run: as §1

Sequence of Cholinesterase (Equus caballus) (P81908 whole entry): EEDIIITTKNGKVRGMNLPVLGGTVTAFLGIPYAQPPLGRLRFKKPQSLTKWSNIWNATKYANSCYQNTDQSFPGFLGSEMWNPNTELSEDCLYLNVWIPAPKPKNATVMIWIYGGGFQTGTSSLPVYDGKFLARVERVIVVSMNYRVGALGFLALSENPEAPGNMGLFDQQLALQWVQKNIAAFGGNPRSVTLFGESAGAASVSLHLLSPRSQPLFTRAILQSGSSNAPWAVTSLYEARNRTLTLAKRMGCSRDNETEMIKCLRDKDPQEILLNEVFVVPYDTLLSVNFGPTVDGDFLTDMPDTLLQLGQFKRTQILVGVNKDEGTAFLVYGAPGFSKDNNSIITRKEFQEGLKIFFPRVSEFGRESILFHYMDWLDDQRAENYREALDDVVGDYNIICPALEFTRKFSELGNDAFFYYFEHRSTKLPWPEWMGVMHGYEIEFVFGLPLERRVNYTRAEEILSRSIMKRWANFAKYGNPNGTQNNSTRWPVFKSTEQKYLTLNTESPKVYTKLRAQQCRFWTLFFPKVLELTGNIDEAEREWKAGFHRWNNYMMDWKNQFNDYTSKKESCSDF
Sequence of Acetylcholinesterase (O42275 whole entry): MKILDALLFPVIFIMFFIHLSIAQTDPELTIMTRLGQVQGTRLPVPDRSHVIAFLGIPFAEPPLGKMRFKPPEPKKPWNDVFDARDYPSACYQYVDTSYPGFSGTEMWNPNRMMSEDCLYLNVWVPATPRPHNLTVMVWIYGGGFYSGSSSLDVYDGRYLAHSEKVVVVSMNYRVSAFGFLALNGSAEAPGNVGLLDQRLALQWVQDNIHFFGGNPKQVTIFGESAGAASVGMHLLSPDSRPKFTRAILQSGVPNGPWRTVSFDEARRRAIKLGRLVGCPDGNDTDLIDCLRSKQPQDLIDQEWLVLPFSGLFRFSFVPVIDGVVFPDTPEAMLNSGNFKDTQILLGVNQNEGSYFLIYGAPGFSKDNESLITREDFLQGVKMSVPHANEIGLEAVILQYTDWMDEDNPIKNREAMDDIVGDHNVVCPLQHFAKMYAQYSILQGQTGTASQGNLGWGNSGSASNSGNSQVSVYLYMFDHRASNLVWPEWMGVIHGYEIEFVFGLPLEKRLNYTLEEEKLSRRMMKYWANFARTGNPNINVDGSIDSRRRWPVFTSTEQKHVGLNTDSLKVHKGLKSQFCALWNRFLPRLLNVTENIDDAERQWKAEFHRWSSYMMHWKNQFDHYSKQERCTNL
Sequence of Acetylcholinesterase (Electrophorus electricus) (O42275 24-633 limits assumed): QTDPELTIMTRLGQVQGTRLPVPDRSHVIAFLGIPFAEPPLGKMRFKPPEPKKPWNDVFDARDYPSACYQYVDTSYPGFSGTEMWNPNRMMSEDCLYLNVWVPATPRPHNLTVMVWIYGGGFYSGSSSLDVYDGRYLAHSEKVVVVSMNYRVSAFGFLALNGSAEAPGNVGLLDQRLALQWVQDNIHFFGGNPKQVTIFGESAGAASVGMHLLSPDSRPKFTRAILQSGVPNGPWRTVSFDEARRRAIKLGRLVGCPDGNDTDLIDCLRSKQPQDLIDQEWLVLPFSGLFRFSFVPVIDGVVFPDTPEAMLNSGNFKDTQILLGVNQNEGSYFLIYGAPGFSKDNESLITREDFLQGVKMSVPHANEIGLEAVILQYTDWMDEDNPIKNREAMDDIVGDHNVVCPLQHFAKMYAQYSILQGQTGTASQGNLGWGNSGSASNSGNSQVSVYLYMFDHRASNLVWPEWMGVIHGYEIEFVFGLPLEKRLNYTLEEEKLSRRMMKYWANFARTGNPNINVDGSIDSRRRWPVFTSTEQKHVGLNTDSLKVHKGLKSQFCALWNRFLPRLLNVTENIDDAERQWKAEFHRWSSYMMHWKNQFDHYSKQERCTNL

SMILES | Activity [1] | inhibition [2] [%] | inhibition [3] [%] | Activity [4] | IC50 [5] [µM] | Activity [6] | Activity [7] | Activity [8]
CNC(=O)Oc1ccc2c(c1)[C@]1(C)CCN(C)[C@@H]1N2C | Active | 99.8 | 93.2 |  |  |  |  | 
COc1ccc(-c2cc3c(c(=O)o2)C[C@@H]2[C@@]4(C)CCC(=O)C(C)(C)[C@@H]4CC[C@@]2(C)O3)cc1 |  | 26.9 | 11.6 | Active | > 100 |  |  | 
CC(C)NP(=O)(NC(C)C)OP(=O)(NC(C)C)NC(C)C [TETRAISOPROPYL PYROPHOSPHORAMIDE] | inactive | 1.3 | 15.1 |  | > 100 |  |  | 
COc1ccc(-c2cc3c(c(=O)o2)C[C@@H]2[C@@]4(C)CC[C@H](O)C(C)(C)[C@@H]4CC[C@@]2(C)O3)cc1 | inactive | 3 | 4.7 |  |  |  |  | 
COc1ccc(-c2cc3c(c(=O)o2)C[C@H]2[C@@](C)(CC[C@@]4(O)C(C)(C)C(=O)CC[C@]24C)O3)cc1 |  | 95.1 | 32.6 | Active | 1.4 |  |  | 
COP(=S)(OC)SCn1nnc2ccccc2c1=O |  | 12.2 | 3.3 |  |  | Active |  | 
COc1ccc(-c2cc3c(c(=O)o2)C[C@]2(O)[C@@]4(C)CC[C@H](O)C(C)(C)[C@]4(O)CC[C@@]2(C)O3)cc1 |  | 89.4 | 4.7 |  | 3.9 |  | Active | 
COc1ccc(-c2cc3c(c(=O)o2)C[C@]2(O)[C@@]4(C)CCC(=O)C(C)(C)[C@]4(O)CC[C@@]2(C)O3)cc1 | inactive | 96.6 | 9.3 |  |  |  |  | 
COc1ccc(-c2cc(O)c(C/C=C(\C)CC/C=C(\C)CCC(O)C(C)(C)O)c(=O)o2)cc1 (stereo unspecified) |  | 34.1 | 4.7 |  | > 100 |  |  | Active
COc1ccc(-c2cc(O)c(C/C=C(\C)CC/C=C(\C)CCC=C(C)C)c(=O)o2)cc1 |  | 4.3 | 0 |  | > 100 |  | Active | 
COc1ccc(-c2cc3c(c(=O)o2)C[C@H]2[C@@]4(C)C=CC(=O)C(C)(C)[C@@H]4CC[C@@]2(C)O3)cc1 |  | 40.3 | 0 | Active | 66 |  |  | 
COc1ccc(-c2cc3c(c(=O)o2)C[C@]2(O)[C@@]4(C)CC[C@@H](OC(C)=O)C(C)(C)[C@]4(O)CC[C@@]2(C)O3)cc1 |  | 60.1 | 4.7 |  |  |  |  | Active
COc1ccc(-c2cc3c(c(=O)o2)C[C@]2(O)[C@@]4(C)[C@H](O)CC(=O)C(C)(C)[C@@]4(O)CC[C@@]2(C)O3)cc1 | inactive | 83.6 | 0 |  | 4.6 |  |  | 
COc1ccc(-c2cc3c(c(=O)o2)C[C@]2(O)[C@@]4(C)CC[C@@H](O)C(C)(C)[C@]4(O)CC[C@@]2(C)O3)cc1 | inactive | 83.4 | 0 |  |  |  |  | 
COc1ccc(-c2cc3c(c(=O)o2)C[C@]2(O)[C@@]4(C)C(=O)C[C@@H](O)C(C)(C)[C@]4(O)CC[C@@]2(C)O3)cc1 |  | 98 | 0 |  | 0.191 | Active |  | 
COc1ccc(-c2cc3c(c(=O)o2)C[C@]2(O)[C@@]4(C)[C@H](O)C[C@@H](O)C(C)(C)[C@]4(O)CC[C@@]2(C)O3)cc1 | inactive | 29.2 | 0 |  | > 100 |  |  | 
COc1ccc(-c2cc3c(c(=O)o2)C[C@H]2[C@@](C)(CC[C@@]4(O)C(C)(C)[C@@H](O)CC[C@]24C)O3)cc1 | inactive | 75.4 | 7 |  |  |  |  | 
